Values after ≈ are worked out from the molar mass of the structure shown.
Assays:
Bacillus subtilis = assay: Antibacterial activity against Bacillus subtilis MTCC 441 by broth microdilution method; format: functional
Method in brief: (§1)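 Broth microdilution per NCCLS, with serial dilutions in Mueller Hinton broth and DMSO as diluent. Tubes were incubated overnight at 37 °C. MIC was the lowest concentration giving no visible growth, with the control organism's MIC read to verify concentrations. Tubes without growth were subcultured overnight at 37 °C to judge bacteriostatic versus bactericidal action.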

Clostridium tetani = assay: Antibacterial activity against Clostridium tetani MTCC 449 by broth microdilution method; format: functional
Streptococcus pneumoniae = assay: Antibacterial activity against Streptococcus pneumoniae MTCC 1936 by broth microdilution method; format: functional; method in brief: as §1
Escherichia coli = assay: Antibacterial activity against Escherichia coli MTCC 443 by broth microdilution method; format: functional; method in brief: as §1
Salmonella typhi = assay: Antibacterial activity against Salmonella typhi MTCC 98 by broth microdilution method; format: functional, Salmonella enterica subsp. enterica serovar Typhi; conditions: Salmonella enterica
Vibrio cholerae = assay: Antibacterial activity against Vibrio cholerae MTCC 3906 by broth microdilution method; format: functional
Aspergillus fumigatus = assay: Antifungal activity against Aspergillus fumigatus MTCC 3008 by broth microdilution method; format: functional
Candida albicans = assay: Antifungal activity against Candida albicans MTCC 227 by broth microdilution method; format: functional
[1] = test system: Mycobacterium tuberculosis; assay: Growth inhibition of Mycobacterium tuberculosis H37Rv at 6.25 ug/mL after 12 to 28 days relative to control; format: functional
Plasmodium falciparum = assay: Antimalarial activity against trophozoite stage of chloroquine-sensitive Plasmodium falciparum 3D7 infected in human erythrocytes after 48 hrs; format: functional, organism-based; conditions: 3D7, 48 h
Method in brief: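 Parasites were kept in continuous culture in A+ human erythrocytes in RPMI with 10% human serum. Sorbitol-synchronized trophozoites at 1–2% parasitaemia and 2.5% haematocrit were exposed to serial dilutions (maximum 1 mg/ml; 0.02% final DMSO) for 48 h at 37 °C. Growth inhibition was measured; chloroquine and quinine served as positive controls. IC50 came from duplicate experiments.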

Row | Compound | MIC (Bacillus subtilis) | MIC (Clostridium tetani) | MIC (Streptococcus pneumoniae) | MIC (Escherichia coli) | MIC (Salmonella typhi) | MIC (Vibrio cholerae) | MIC (Aspergillus fumigatus) | MIC (Candida albicans) | inhibition at 6.25 µg/mL [1] | IC50 (Plasmodium falciparum)
1 | CC1(C)CC(=O)C2=C(C1)N(Nc1ccccc1)C(N)=C(C#N)C2c1cc2ccccc2nc1Cl (stereo not drawn) | 200 µg/mL (≈ 426 µM) | 250 µg/mL (≈ 532 µM) | 200 µg/mL (≈ 426 µM) | 200 µg/mL (≈ 426 µM) | 250 µg/mL (≈ 532 µM) | 250 µg/mL (≈ 532 µM) | > 1000 µg/mL | 500 µg/mL (≈ 1060 µM) | 8% | 0.015 µg/mL (≈ 0.0319 µM)
2 | COc1ccc2nc(Cl)c(C3C(C#N)=C(N)N(Nc4ccc(Br)cc4)C4=C3C(=O)CC(C)(C)C4)cc2c1 (stereo not drawn) | 250 µg/mL (≈ 432 µM) | 200 µg/mL (≈ 345 µM) | 250 µg/mL (≈ 432 µM) | 200 µg/mL (≈ 345 µM) | 125 µg/mL (≈ 216 µM) | 200 µg/mL (≈ 345 µM) | 500 µg/mL (≈ 864 µM) | 1000 µg/mL (≈ 1730 µM) | 17% | 0.014 µg/mL (≈ 0.0242 µM)
3 | CC1(C)CC(=O)C2=C(C1)N(Nc1ccc(F)cc1)C(N)=C(C#N)C2c1cc2ccccc2nc1Cl (stereo not drawn) | 500 µg/mL (≈ 1020 µM) | 200 µg/mL (≈ 410 µM) | 500 µg/mL (≈ 1020 µM) | 200 µg/mL (≈ 410 µM) | 200 µg/mL (≈ 410 µM) | 200 µg/mL (≈ 410 µM) | 1000 µg/mL (≈ 2050 µM) | 1000 µg/mL (≈ 2050 µM) | 62% | 0.027 µg/mL (≈ 0.0553 µM)
4 | CC1(C)CC(=O)C2=C(C1)N(Nc1ccc(Cl)cc1)C(N)=C(C#N)C2c1cc2ccccc2nc1Cl (stereo not drawn) | 500 µg/mL (≈ 991 µM) | 250 µg/mL (≈ 496 µM) | 500 µg/mL (≈ 991 µM) | 200 µg/mL (≈ 396 µM) | 500 µg/mL (≈ 991 µM) | 500 µg/mL (≈ 991 µM) | 500 µg/mL (≈ 991 µM) | 250 µg/mL (≈ 496 µM) | 22% | 0.42 µg/mL (≈ 0.833 µM)
5 | COc1ccc2nc(Cl)c(C3C(C#N)=C(N)N(Nc4ccc(C)cc4)C4=C3C(=O)CC(C)(C)C4)cc2c1 (stereo not drawn) | 200 µg/mL (≈ 389 µM) | 100 µg/mL (≈ 195 µM) | 200 µg/mL (≈ 389 µM) | 150 µg/mL (≈ 292 µM) | 200 µg/mL (≈ 389 µM) | 200 µg/mL (≈ 389 µM) | 500 µg/mL (≈ 973 µM) | 500 µg/mL (≈ 973 µM) | 50% | 0.19 µg/mL (≈ 0.37 µM)
6 | COc1ccc2nc(Cl)c(C3C(C#N)=C(N)N(Nc4ccccc4)C4=C3C(=O)CC(C)(C)C4)cc2c1 (stereo not drawn) | 250 µg/mL (≈ 500 µM) | 500 µg/mL (≈ 1000 µM) | 250 µg/mL (≈ 500 µM) | 250 µg/mL (≈ 500 µM) | 250 µg/mL (≈ 500 µM) | 500 µg/mL (≈ 1000 µM) | 500 µg/mL (≈ 1000 µM) | 250 µg/mL (≈ 500 µM) | 80% | 0.22 µg/mL (≈ 0.44 µM)
7 | COc1ccc(NN2C(N)=C(C#N)C(c3cc4cc(Cl)ccc4nc3Cl)C3=C2CC(C)(C)CC3=O)cc1 (stereo not drawn) | 250 µg/mL (≈ 468 µM) | 200 µg/mL (≈ 374 µM) | 250 µg/mL (≈ 468 µM) | 250 µg/mL (≈ 468 µM) | 200 µg/mL (≈ 374 µM) | 250 µg/mL (≈ 468 µM) | > 1000 µg/mL | 100 µg/mL (≈ 187 µM) | 22% | 0.026 µg/mL (≈ 0.0486 µM)
8 | Cc1ccc(NN2C(N)=C(C#N)C(c3cc4cc(C)ccc4nc3Cl)C3=C2CC(C)(C)CC3=O)cc1 (stereo not drawn) | 200 µg/mL (≈ 402 µM) | 250 µg/mL (≈ 502 µM) | 200 µg/mL (≈ 402 µM) | 500 µg/mL (≈ 1000 µM) | 500 µg/mL (≈ 1000 µM) | 500 µg/mL (≈ 1000 µM) | 500 µg/mL (≈ 1000 µM) | 500 µg/mL (≈ 1000 µM) | 32% | 0.22 µg/mL (≈ 0.442 µM)
9 | CC1(C)CC(=O)C2=C(C1)N(Nc1ccc(Br)cc1)C(N)=C(C#N)C2c1cc2cc(Cl)ccc2nc1Cl (stereo not drawn) | 250 µg/mL (≈ 429 µM) | 250 µg/mL (≈ 429 µM) | 200 µg/mL (≈ 343 µM) | 100 µg/mL (≈ 171 µM) | 250 µg/mL (≈ 429 µM) | 250 µg/mL (≈ 429 µM) | 500 µg/mL (≈ 857 µM) | 1000 µg/mL (≈ 1710 µM) | 85% | 0.08 µg/mL (≈ 0.137 µM)
10 | Cc1ccc(NN2C(N)=C(C#N)C(c3cc4ccccc4nc3Cl)C3=C2CC(C)(C)CC3=O)cc1 (stereo not drawn) | 250 µg/mL (≈ 517 µM) | 250 µg/mL (≈ 517 µM) | 500 µg/mL (≈ 1030 µM) | 200 µg/mL (≈ 413 µM) | 200 µg/mL (≈ 413 µM) | 250 µg/mL (≈ 517 µM) | 500 µg/mL (≈ 1030 µM) | 500 µg/mL (≈ 1030 µM) | 8% | 0.005 µg/mL (≈ 0.0103 µM)
11 | COc1ccc(NN2C(N)=C(C#N)C(c3cc4cc(OC)ccc4nc3Cl)C3=C2CC(C)(C)CC3=O)cc1 (stereo not drawn) | 200 µg/mL (≈ 377 µM) | 200 µg/mL (≈ 377 µM) | 25 µg/mL (≈ 47.2 µM) | 100 µg/mL (≈ 189 µM) | 50 µg/mL (≈ 94.3 µM) | 62.5 µg/mL (≈ 118 µM) | 500 µg/mL (≈ 943 µM) | 500 µg/mL (≈ 943 µM) | 7% | 0.019 µg/mL (≈ 0.0358 µM)
12 | CC1(C)CC(=O)C2=C(C1)N(Nc1ccccc1)C(N)=C(C#N)C2c1cc2cc(Cl)ccc2nc1Cl (stereo not drawn) | 1000 µg/mL (≈ 1980 µM) | 1000 µg/mL (≈ 1980 µM) | 1000 µg/mL (≈ 1980 µM) | 200 µg/mL (≈ 396 µM) | 250 µg/mL (≈ 496 µM) | 1000 µg/mL (≈ 1980 µM) | 1000 µg/mL (≈ 1980 µM) | 1000 µg/mL (≈ 1980 µM) | 5% | 0.21 µg/mL (≈ 0.416 µM)
13 | COc1ccc(NN2C(N)=C(C#N)C(c3cc4cc(C)ccc4nc3Cl)C3=C2CC(C)(C)CC3=O)cc1 (stereo not drawn) | 200 µg/mL (≈ 389 µM) | 500 µg/mL (≈ 973 µM) | 100 µg/mL (≈ 195 µM) | 250 µg/mL (≈ 486 µM) | 500 µg/mL (≈ 973 µM) | 500 µg/mL (≈ 973 µM) | > 1000 µg/mL | > 1000 µg/mL | 3% | 0.54 µg/mL (≈ 1.05 µM)
14 | NYSTATIN | – | – | – | – | – | – | 100 µg/mL | 100 µg/mL | – | –
15 | CC1(C)S[C@@H]2[C@H](NC(=O)[C@H](N)c3ccccc3)C(=O)N2[C@H]1C(=O)O [AMPICILLIN] | 250 µg/mL (≈ 715 µM) | 250 µg/mL (≈ 715 µM) | 100 µg/mL (≈ 286 µM) | 100 µg/mL (≈ 286 µM) | 100 µg/mL (≈ 286 µM) | 100 µg/mL (≈ 286 µM) | – | – | – | –
